Here are results for 17 compounds from ChEMBL document CHEMBL3580529, “Limonoids with Anti-HIV Activity from Cipadessa cinerascens” (J Nat Prod, 2015).

The term EC50 denotes the concentration at which the effect is half-maximal. What is called CC50 is the concentration at which the toxic effect on the cells reaches its halfway point.

The test system of data set [1] is Human immunodeficiency virus 1. The data set can be described thus: Antiviral activity against HIV1 NL4-3 infected in human MT4 cells assessed as inhibition of virus-induced cytopathic effect incubated for 3 to 4 days by MTT assay. The format is functional, organism-based. To be noted: Human immunodeficiency virus 1, NL4-3, MT4. The procedure, abridged:
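MT-4 cells seeded with serial compound dilutions, then infected with HIV-1 NL4-3 at final MOI 0.03; 37 °C, 5% CO2, humidified, 3 or 4 days. MTT (5 mg/mL in PBS) added for 3 h, cells lysed in 10% Triton X-100/acidified 2-propanol, absorbance 570 nm. EC50 = concentration giving 50% protection against HIV-induced cytopathic effect.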
On the technique in general: Damage to the host cells serves as the signal in cytopathic effect assays.

Data set [2] can be described thus: Cytotoxicity against human MT4 cells assessed as reduction in cell viability incubated for 3 to 4 days by MTT assay. It counts as cell-based. The procedure, abridged:
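Serially diluted compounds on MT-4 cells, 37 °C, 5% CO2, humidified, 3 or 4 days; viability by MTT (5 mg/mL in PBS, 3 h), formazan solubilized with 10% Triton X-100 in acidified 2-propanol, read at 570 nm. CC50 = concentration killing 50% of MT-4 cells.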
On the technique in general: Formazan colour is commonly taken as a measure of viable cells.

The nature of data set [3]: Selectivity index, ratio of CC50 against human MT4 cells to EC50 for HIV1 NL4-3 infected in human MT4 cells. It counts as toxicity, cell-based. The following applies: MT4 cells (CC50) and HIV1 NL4-3 infected MT4 cells (EC50). The procedure, abridged:
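SI calculated as CC50 (MT-4 cytotoxicity, MTT read-out) divided by EC50 (protection of MT-4 cells from HIV-1 NL4-3 cytopathic effect, MOI 0.03), both from parallel 3–4 day assays at 37 °C.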

Turning to `C=C1[C@H]2C(=O)[C@@]3(C)[C@@H](O[C@@]14CC(=O)O[C@@H](c1ccoc1)[C@]4(C)[C@H]2O)[C@@H](OC(C)=O)[C@@H](OC(C)=O)C(C)(C)[C@@H]3CC(=O)OC`, the EC50 in data set [1] is more than 100 µM.
On the same count and under the same terms, in the case of `COC(=O)C[C@H]1C(C)(C)[C@H](OC(C)=O)[C@H](OC(C)=O)[C@@H]2O[C@]34CC(=O)O[C@@H](c5ccoc5)[C@]3(C)[C@@H](O)[C@@H](C(=O)[C@]4(C)O)[C@@]21C` it was more than 100 µM; in that of `C=C1[C@H]2C(=O)[C@@]3(C)[C@@H](O[C@@]14CC(=O)O[C@@H](C1=C[C@@H](O)OC1=O)[C@]4(C)[C@H]2OC(C)=O)[C@@H](OC(C)=O)CC(C)(C)[C@@H]3CC(=O)OC`, more than 100 µM.
Turning to `COC(=O)C[C@H]1C(C)(C)[C@H](OC(C)=O)[C@H](O)[C@@H]2O[C@]34CC(=O)O[C@@H](c5ccoc5)[C@]3(C)[C@@H](O)[C@@H](C(=O)[C@@H]4C)[C@@]21C`, in data set [1], the EC50 is more than 100 µM.
The same measure, in the same setting: in the case of `C=C1[C@H]2C(=O)[C@@]3(C)[C@@H](O[C@@]14CC(=O)O[C@@H](c1ccoc1)[C@]4(C)[C@H]2OC(C)=O)[C@@H](O)[C@@H](OC(C)=O)C(C)(C)[C@@H]3CC(=O)OC` it was more than 100 µM; in that of `COC(=O)C[C@H]1C(C)(C)[C@H](OC(C)=O)[C@H](O)[C@@H]2OC3=C(C)C4=CC(=O)O[C@@H](c5ccoc5)[C@]4(C)[C@@H](O)[C@@H]3[C@@]21C`, more than 100 µM; in that of `COC(=O)C[C@H]1C(C)(C)[C@H](O)[C@H](O)[C@@H]2OC3=C(C)C4=CC(=O)O[C@@H](c5ccoc5)[C@]4(C)C[C@@H]3[C@@]21C`, more than 100 µM.
With `COC(=O)C[C@H]1C(C)(C)[C@H](OC(C)=O)C[C@@H]2O[C@]34CC(=O)O[C@@H](c5ccoc5)[C@]3(C)[C@@H](O)[C@@H](C(=O)[C@@H]4C)[C@@]21C`, the EC50 in data set [1] was more than 100 µM.
Take `COC(=O)C[C@H]1C(C)(C)[C@H](OC(C)=O)[C@H](OC(C)=O)[C@@H]2O[C@]34CC(=O)O[C@@H](c5ccoc5)[C@]3(C)[C@@H](O)[C@@H](C(=O)[C@@]4(C)O)[C@@]21C`: in data set [1], the EC50 was more than 100 µM.
On the same count and under the same terms, as for `COC(=O)C[C@H]1C(C)(C)[C@H](OC(C)=O)[C@H](OC(C)=O)[C@@H]2O[C@]34CC(=O)O[C@@H](c5ccoc5)[C@]3(C)[C@@H](O)[C@@H](C(=O)[C@@H]4C)[C@@]21C`, the figure is more than 100 µM; as for `C=C1[C@@H]2C[C@@]3(C)[C@H](C4=C[C@@H](O)OC4=O)OC(=O)C[C@]13O[C@H]1C[C@@H](OC(C)=O)C(C)(C)[C@H](CC(=O)OC)[C@@]1(C)C2=O`, more than 100 µM.
For `C=C1[C@H]2C(=O)[C@@]3(C)[C@@H](O[C@@]14CC(=O)O[C@@H](c1ccoc1)[C@]4(C)[C@H]2O)[C@@H](O)[C@@H](OC(C)=O)C(C)(C)[C@@H]3CC(=O)OC`, the EC50 in data set [1] turned out to be 5.5 µM. For the same compound, the CC50 in data set [2] is more than 40 µM. The selectivity ratio in data set [3] was more than 7.2.
As for `C=C1[C@H]2C(=O)[C@@]3(C)[C@@H](O[C@@]14CC(=O)O[C@@H](C1=C[C@@H](O)OC1=O)[C@]4(C)[C@H]2OC(C)=O)[C@@H](OC(C)=O)[C@@H](OC(C)=O)C(C)(C)[C@@H]3CC(=O)OC`, the EC50 in data set [1] is more than 100 µM.
Consider `CCC(C)C(O)C(=O)O[C@H]1[C@H](OC=O)[C@H]([C@@]2(C)[C@@H](OC(C)=O)CC(=O)O[C@](C)(COC(C)=O)[C@@H]2CC(=O)OC)C(COC)=C2[C@H](O)C[C@@H](c3ccoc3)[C@@]21C` (some centres not stated), for which the EC50 in data set [1] came out at 6.1 µM. The CC50 in data set [2] is more than 40 µM. For the same compound, the selectivity ratio in data set [3] is more than 6.5.
For `Cc1ccnc2c1NC(=O)c1cccnc1N2C1CC1` [NEVIRAPINE], in data set [1], the EC50 was 0.1 µM. Further, the selectivity ratio in data set [3] is more than 833.
Turning to `COC(=O)C[C@H]1C(C)(C)[C@H](O)[C@H](O)[C@@H]2OC3=C(C)C4=CC(=O)O[C@@H](c5ccoc5)[C@]4(C)[C@@H](O)[C@@H]3[C@@]21C`, the EC50 in data set [1] is more than 100 µM.
Still for that read-out and setting: in the case of `C=C1[C@@H]2C[C@@]3(C)[C@H](c4ccoc4)OC(=O)C[C@]13O[C@H]1C[C@@H](O)C(C)(C)[C@H](CC(=O)OC)[C@@]1(C)C2=O` it was more than 100 µM.
